Data reported in ChEMBL document CHEMBL3421621, “SAR Studies of Diphenyl Cationic Trypanocides: Superior Activity of Phosphonium over Ammonium Salts” (ACS Med Chem Lett, 2015).

Columns and labels:
[1] = tested on: Trypanosoma brucei brucei; assay: Antitrypanosomal activity against wild type Trypanosoma brucei brucei s427 trypomastigotes assessed as cell viability after 48 hrs by alamar blue assay; type: functional, organism-based; settings: s427, 48 h
Outline: (§1)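 Alamar blue viability assay run in parallel on T. b. brucei s427 wild type trypomastigotes, the TbAT1-KO strain (no functional P2 transporter) and the B48 strain (derived from TbAT1-KO, nonfunctional HAPT). EC50 values are the mean of three experiments ± SEM. Resistance factor is the EC50 against each resistant strain relative to wild type.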

[2] = tested on: Trypanosoma brucei brucei; assay: Antitrypanosomal activity against AT1 knock out Trypanosoma brucei brucei assessed as cell viability after 48 hrs by alamar blue assay; type: functional, organism-based; outline: as §1
[3] = tested on: Trypanosoma brucei brucei; assay: Resistance factor, ratio of EC50 for AT1 knock out Trypanosoma brucei brucei to EC50 for wild type Trypanosoma brucei brucei s427 trypomastigotes; type: functional
Outline: (§2)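 AlamarBlue-based viability assay run in parallel on wild-type T. b. brucei s427 trypomastigotes and two resistant strains. TbAT1-KO lacks a functional P2 transporter and is diminazene-resistant. B48 is derived from TbAT1-KO and also lacks a functional high-affinity pentamidine transporter (HAPT). EC50 values are means of three experiments ± SEM. Each resistant-strain EC50 is divided by the wild-type EC50.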

[4] = tested on: Trypanosoma brucei brucei; assay: Antitrypanosomal activity against Trypanosoma brucei brucei B48 with nonfunctional high affinity pentamidine transporter assessed as cell viability after 48 hrs by alamar blue assay; type: functional, organism-based; settings: B48, 48 h; outline: as §1
[5] = tested on: Trypanosoma brucei brucei; assay: Resistance factor, ratio of EC50 for Trypanosoma brucei brucei B48 to EC50 for wild type Trypanosoma brucei brucei s427 trypomastigotes; type: functional; outline: as §2
[6] = Cytotoxicity against HEK293 cells after 16 hrs by alamar blue assay; type: cell-based; settings: human
[7] = Selectivity index, ratio of CC50 for HEK293 cells to EC50 for wild type Trypanosoma brucei brucei s427 trypomastigotes; type: toxicity, cell-based; settings: human; read-out: Ratio CC50/EC50
Outline: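 Selectivity index = CC50 for HEK cells divided by EC50 against T. b. brucei s427 wild type.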

Row | SMILES | EC50 [1] [µM] | EC50 [2] [µM] | Ratio EC50 [3] | EC50 [4] [µM] | Ratio EC50 [5] | CC50 at 16 h [6] [µM] | selectivity ratio [7]
1 | N=C(N)c1ccc(OCCCCCOc2ccc(C(=N)N)cc2)cc1 [PENTAMIDINE] | 0.01 | 0.006 | 0.6 | 0.329 | 32.9 | – | –
2 | N=C(N)c1ccc(/N=N/Nc2ccc(C(=N)N)cc2)cc1 [DIMINAZENE] | 0.323 | 0.738 | 2.3 | – | 3.1 | – | –
3 | CCCCCC[N+](CCCCCC)(CCCCCC)Cc1ccc(C(=O)c2ccccc2)cc1.[Br-] | 0.023 | 0.018 | 0.8 | 0.014 | 0.6 | 15.4 | 668
4 | CCCC[N+](CCCC)(CCCC)Cc1ccc(Oc2ccc(C[N+](CCCC)(CCCC)CCCC)cc2)cc1.[Br-].[Br-] | 2.8 | 3.98 | 1.4 | 3 | 1.1 | > 300 | > 100
5 | O=C(c1ccc(C[n+]2cccc3ccccc32)cc1)c1ccc(C[n+]2cccc3ccccc32)cc1.[Br-].[Br-] | 45.4 | 35.2 | 0.8 | 30.9 | 0.7 | > 300 | > 6
6 | O=C(c1ccccc1)c1ccc(C[n+]2cccc3ccccc32)cc1 | > 100 | 68.5 | – | 81.5 | – | – | –
7 | CCCCCC[N+](CCCCCC)(CCCCCC)Cc1ccc(Oc2ccc(C[N+](CCCCCC)(CCCCCC)CCCCCC)cc2)cc1.[Br-].[Br-] | 0.102 | 0.08 | 0.8 | 0.065 | 0.6 | 21.8 | 213
8 | [Br-].[Br-].c1cc[n+](Cc2ccc(Oc3ccc(C[n+]4ccccc4)cc3)cc2)cc1 | 85 | > 100 | – | 72 | 0.8 | – | –
9 | O=C(c1ccc(C[n+]2ccccc2)cc1)c1ccc(C[n+]2ccccc2)cc1 | > 100 | > 100 | – | > 100 | – | – | –
10 | [Br-].[Br-].c1ccc2c(c1)ccc[n+]2Cc1ccc(Oc2ccc(C[n+]3cccc4ccccc43)cc2)cc1 | 11 | 10.2 | 0.9 | 9.7 | 0.9 | > 300 | > 27
11 | CC[N+](CC)(CC)Cc1ccc(C(=O)c2ccc(C[N+](CC)(CC)CC)cc2)cc1 | > 100 | > 100 | – | > 100 | – | – | –
12 | CCCC[N+](CCCC)(CCCC)Cc1ccc(C(=O)c2ccc(C[N+](CCCC)(CCCC)CCCC)cc2)cc1.[Br-].[Br-] | 11.5 | 16.7 | 1.4 | 14.1 | 1.2 | > 300 | > 26
13 | O=C(c1ccccc1)c1ccc(C[n+]2ccccc2)cc1 | > 100 | > 100 | – | > 100 | – | – | –
14 | CC[N+](CC)(CC)Cc1ccc(Oc2ccc(C[N+](CC)(CC)CC)cc2)cc1 | > 100 | > 100 | – | > 100 | – | – | –
15 | Cl.O=C(c1ccccc1)c1ccc(CN(Cc2ccccc2)Cc2ccccc2)cc1 | 11 | 10 | 0.9 | 8.3 | 0.7 | > 300 | > 27
16 | CCCC[N+](CCCC)(CCCC)Cc1ccc(C(=O)c2ccccc2)cc1.[Br-] | 4.6 | 4.1 | 0.9 | 4.5 | 1 | > 300 | > 65
